In ChEMBL document CHEMBL2034867, “S-Farnesyl-Thiopropionic Acid (FTPA) Triazoles as Potent Inhibitors of Isoprenylcysteine Carboxyl Methyltransferase” (ACS Med Chem Lett, 2012):
Active and inactive are the calls of the source. The calls are words filed in the database; no cut-off is given here.

Experiments:
[1] = target: T1, Protein-S-isoprenylcysteine O-methyltransferase (Homo sapiens, UniProt O60725); experiment: Specific activity at ICMT at 10 uM relative to AFC
Summary of the method: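 Single-point vapor diffusion assay at 10 μM inhibitor. Icmt specific activity is expressed as percent of the no-inhibitor AFC control.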

[2] = target: T1, Protein-S-isoprenylcysteine O-methyltransferase; experiment: Inhibition of ICMT in cell free system
[3] = Cytotoxicity against human PA-TU-8902 cells after 5 days by MTT assay; assay type: functional, cell-based; details: PaTu 8902, 120 h
[4] = tested on: MEF; experiment: Cytotoxicity against icmt-positive MEF cells after 5 days by MTT assay; assay type: functional, cell-based; details: Mus musculus, 120 h
Summary of the method: (§1)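 MEFs from Icmt+/+ or Icmt–/– animals were seeded at 1000 cells/well in DMEM with 10% FBS for 24 h. Medium was then changed to DMEM with 5% FBS containing compound at various concentrations, or 0.1% DMSO. After 5 days, MTT (5 mg/mL) was added for 4 h at 37 °C. Medium was removed, formazan dissolved in DMSO, and absorbance read at 590 nm.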

[5] = target: T1, Protein-S-isoprenylcysteine O-methyltransferase; experiment: Inhibition of Icmt-mediated GFP-K-Ras membrane localization in human Jurkat T cells at 10 uM after 24 hrs by fluorescent microscopic analysis; assay type: cell-based
Summary of the method: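 Jurkat T cells (E6.1) were transfected with GFP-K-Ras and treated for 24 h with compound, vehicle, or 25 μM simvastatin. Cells were placed on poly-L-lysine-coated coverslips (100 μg/mL) and fixed in 3.7% formaldehyde for 10 min. GFP localization was scored by fluorescence microscopy in random fields of 100 cells as normal membrane, partial mislocalization or complete mislocalization.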

[6] = tested on: MEF; experiment: Cytotoxicity against icmt-double mutant MEF cells after 5 days by MTT assay; assay type: cell-based; details: Mus musculus, 120 h; summary of the method: as §1

T1 sequence (O60725 whole entry, the tested form may be a part): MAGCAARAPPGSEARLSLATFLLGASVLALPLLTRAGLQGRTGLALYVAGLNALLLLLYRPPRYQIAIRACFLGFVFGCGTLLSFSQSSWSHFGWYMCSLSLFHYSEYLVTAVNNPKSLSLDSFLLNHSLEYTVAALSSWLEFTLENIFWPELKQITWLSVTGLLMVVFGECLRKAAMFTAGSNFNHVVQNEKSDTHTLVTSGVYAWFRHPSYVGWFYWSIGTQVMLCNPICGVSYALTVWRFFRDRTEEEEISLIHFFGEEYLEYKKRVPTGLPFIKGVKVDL

| Structure (SMILES) | Activity [1] | other results |
| --- | --- | --- |
| C/C(=C\CSCCC(=O)O)CCn1cc(CCC(C)C)nn1 | 72% |  |
| COC(=O)CCSC/C=C(\C)CCn1cc(CCc2ccc(-c3ccccc3)cc2)nn1 | 14% | IC50 [2]: 0.8 µM; IC50 [3]: 8 µM; IC50 [4]: 33 µM; inhibition [5]: Active; IC50 [6]: > 100 µM |
| CC(C)=CCC/C(C)=C/CC/C(C)=C/Cc1cn(CCC(=O)O)nn1 | 53% |  |
| COC(=O)CCSC/C=C(\C)CCn1cc(CCOC2CCCCO2)nn1 (centres undefined) | 80% |  |
| CCCCCc1cn(CC/C(C)=C/CSCCC(=O)O)nn1 | 77% |  |
| CC(C)=CC/C(=C\CSC[C@H](NC(=O)c1ccccc1Oc1ccccc1)C(=O)O)CCc1ccc(-c2ccccc2)cc1 |  | IC50 [2]: 2.5 µM |
| CC(C)=CCC/C(C)=C/CCc1cn(CCC(=O)O)nn1 | 75% |  |
| CC(C)=CCC/C(C)=C/CC/C(C)=C/CSc1ccccc1C(=O)O [SALIRASIB] |  | IC50 [2]: 25.5 µM |
| COC(=O)CCSC/C=C(\C)CCn1cc(CCc2ccc(-c3cccc(C#N)c3)cc2)nn1 | 30% |  |
| CC(C)=CCC/C(C)=C/CCc1cn(CCCC(=O)O)nn1 | 90% |  |
| COC(=O)CCSC/C=C(\C)CCn1cc(CCc2ccc(-c3ccc(-c4ccccc4)cc3)cc2)nn1 | 79% |  |
| CC(C)=CCC/C(C)=C/CC/C(C)=C/Cc1cn(CC(=O)O)nn1 | 65% |  |
| COC(=O)CCSC/C=C(\C)CCn1cc(CC/C=C(\C)CCC=C(C)C)nn1 | 59% |  |
| CCCCCCCCCCc1cn(CC/C(C)=C/CSCCC(=O)OC)nn1 | 67% |  |
| COC(=O)CCSC/C=C(\C)CCn1cc(CCc2ccc(-c3ccc(F)cc3)cc2)nn1 | 28% |  |
| C/C(=C\CSCCC(=O)O)CCn1cc(Cc2ccccc2)nn1 | 82% |  |
| C/C(=C\CSCCC(=O)O)CCn1cc(CCc2cccc(-c3ccccc3)c2)nn1 | 74% |  |
| C/C(=C\CSCCC(=O)O)CCn1cc(CCc2ccc(-c3ccc(F)cc3)cc2)nn1 | 42% |  |
| C/C(=C\CSCCC(=O)O)CCn1cc(CCOC2CCCCO2)nn1 (centres undefined) | 90% | IC50 [2]: > 100 µM |
| CC(C)=CCC/C(C)=C/CC/C(C)=C/Cc1cn(CCCCC(=O)O)nn1 | 73% |  |
| C/C(=C\CSCCC(=O)O)CCn1cc(CCc2ccccc2)nn1 | 75% |  |
| CC(C)=CCC/C(C)=C/CC/C(C)=C/CCc1cn(CCC(=O)O)nn1 | 69% |  |
| C/C(=C\CSCCC(=O)O)CCn1cc(CCc2ccc(-c3ccccc3)cc2)nn1 | 43% |  |
| CC(C)=CCC/C(C)=C/CC/C(C)=C/Cc1cn(CCCC(=O)O)nn1 | 83% |  |
| C/C(=C\CSCCC(=O)O)CCn1cc(CCc2ccc(-c3cccs3)cc2)nn1 | 63% |  |
| C/C(=C\CSCCC(=O)O)CCn1cc(CCc2ccc(-c3cccc(C#N)c3)cc2)nn1 | 74% |  |
| C/C(=C\CSCCC(=O)O)CCn1cc(-c2cccc3ccccc23)nn1 | 77% |  |
| C/C(=C\CSCCC(=O)O)CCn1cc(COc2ccc(-c3ccccc3)cc2)nn1 | 75% |  |

Now from value to molecule, other results behind:

| Activity [1] | Structure (SMILES) | other results |
| --- | --- | --- |
| 84% | COC(=O)CCSC/C=C(\C)CCn1cc(-c2ccc(C(C)(C)C)cc2)nn1 |  |
| 77% | COC(=O)CCSC/C=C(\C)CCn1cc(CCC(C)C)nn1 |  |
| 67% | COC(=O)CCSC/C=C(\C)CCn1cc(COc2ccc(-c3ccccc3)cc2)nn1 |  |
| 82% | COC(=O)CCSC/C=C(\C)CCn1cc(-c2cccc3ccccc23)nn1 | IC50 [4]: 96 µM; IC50 [6]: > 100 µM |
| 82% | COC(=O)CCSC/C=C(\C)CCn1cc(-c2ccsc2)nn1 |  |
| 87% | COc1ccc(-c2cn(CC/C(C)=C/CSCCC(=O)O)nn2)cc1 |  |
| 74% | COC(=O)CCSC/C=C(\C)CCn1cc(CCc2ccccc2-c2ccccc2)nn1 |  |
| 89% | COC(=O)CCSC/C=C(\C)CCn1cc(-c2ccccc2)nn1 |  |
| 57% | COC(=O)CCSC/C=C(\C)CCn1cc(CCc2ccc(-c3cccs3)cc2)nn1 |  |
| 91% | COC(=O)CCSC/C=C(\C)CCn1cc(-c2ccc(OC)cc2)nn1 |  |
| 89% | C/C(=C\CSCCC(=O)O)CCn1cc(COc2ccccc2)nn1 |  |
| 80% | COC(=O)CCSC/C=C(\C)CCn1cc(Cc2ccccc2)nn1 |  |
| 76% | CCCCCc1cn(CC/C(C)=C/CSCCC(=O)OC)nn1 |  |
| 65% | COC(=O)CCSC/C=C(\C)CCn1cc(CCc2cccc(-c3ccccc3)c2)nn1 | IC50 [2]: 29 µM; IC50 [4]: 55 µM; IC50 [6]: > 100 µM |
| 89% | COC(=O)CCSC/C=C(\C)CCn1cc(COc2ccccc2)nn1 |  |
| 88% | C/C(=C\CSCCC(=O)O)CCn1cc(-c2ccccc2)nn1 |  |
| 80% | C/C(=C\CSCCC(=O)O)CCn1cc(-c2ccsc2)nn1 |  |
| 69% | COC(=O)CCSC/C=C(\C)CCn1cc(CCc2ccccc2)nn1 | IC50 [2]: 41 µM |
| 88% | C/C(=C\CSCCC(=O)O)CCn1cc(-c2ccc(C(C)(C)C)cc2)nn1 |  |
